Experimental data from ChEMBL document CHEMBL3580583, “17-Norpimaranes and (9βH)-17-Norpimaranes from the Tuber of Icacina trichantha” (J Nat Prod, 2015).

How the values were obtained:
Format in all cases: functional, cell-based
[1] = tested on: MDA-MB-435; test: Cytotoxicity against human MDA-MB-435 cells assessed as cell viability after 72 hrs by commercial absorbance assay; conditions: MDA-MB-435, 72 h
Procedure, shortened: (§1)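 Cells from ATCC grown at 37°C, 5% CO₂ in RPMI 1640 with 10% FBS, penicillin 100 units/mL and streptomycin 100 µg/mL. Log-phase cells were trypsinized, washed twice, seeded at 5,000/well and incubated overnight. Samples in DMSO were added at 20, 4, 0.8, 0.16 and 0.032 µM (0.5% DMSO) for 72 h at 37°C. Viability was read by CellTiter 96 AQueous One absorbance; IC₅₀ relative to DMSO control.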

[2] = tested on: OVCAR-3; test: Cytotoxicity against human OVCAR3 cells assessed as cell viability after 72 hrs by commercial absorbance assay; conditions: OVCAR-3, 72 h; procedure, shortened: as §1
[3] = tested on: MDA-MB-231; test: Cytotoxicity against human MDA-MB-231 cells assessed as cell viability after 72 hrs by commercial absorbance assay; conditions: MDA-MB-231, 72 h; procedure, shortened: as §1

## C[C@@]12CC[C@@H]3C(=C[C@H]4OC(=O)[C@]5(C)[C@H]4[C@]34CCC5(O)OC4)[C@]1(O)OC[C@H]2O
[1]
  IC50: 1.25 µM
[2]
  IC50: 7.55 µM
[3]
  IC50: 7.3 µM

## C[C@@]12CC[C@@H]3C(=C[C@H]4OC(=O)[C@]5(C)[C@H]4[C@]34CCC5(O)OC4)[C@@H]1OC[C@H]2O
[1]
  IC50: 1.65 µM
[2]
  IC50: 4.12 µM
[3]
  IC50: 3.74 µM

## C[C@]12C(=O)O[C@@H]3C[C@H]4C5=C(CC[C@H]4[C@@]4(CCC1(O)OC4)[C@@H]32)C(=O)CO5
[1]
  IC50: 0.66 µM
[2]
  IC50: 1.05 µM
[3]
  IC50: 0.67 µM

## C[C@]12C(=O)O[C@@H]3C[C@H]4c5occc5C(=O)C[C@H]4[C@@]4(COC1(O)C[C@@H]4O)[C@@H]32
[1]
  IC50: 6.44 µM
[2]
  IC50: 18.7 µM
[3]
  IC50: 10.8 µM

## C[C@]12C(=O)O[C@@H]3Cc4c(ccc5ccoc45)C4(CCC1(O)OC4)[C@@H]32 (stereo partly specified)
[1]
  IC50: > 20 µM
[2]
  IC50: 17.8 µM
[3]
  IC50: > 20 µM

## COc1cc2c(c3occc13)C[C@H]1OC(=O)[C@]3(C)[C@H]1C21CCC3(O)OC1 (stereo partly specified)
[1]
  IC50: > 20 µM
[2]
  IC50: > 20 µM
[3]
  IC50: > 20 µM

## COc1cc2c(c3occc13)C[C@H]1OC(=O)[C@]3(C)[C@H]1[C@@]21CO[C@](O)(C1)[C@@H]3O
[1]
  IC50: > 20 µM
[2]
  IC50: > 20 µM
[3]
  IC50: > 20 µM

## COc1cc2c(c3occc13)C[C@H]1OC(=O)[C@]3(C)[C@H]1[C@@]21CO[C@](O)(C1)[C@H]3O
[1]
  IC50: > 20 µM
[2]
  IC50: > 20 µM
[3]
  IC50: > 20 µM

## C[C@]12C(=O)O[C@@H]3C[C@H]4c5occc5C(=O)C[C@H]4C4(CCC1(O)OC4)[C@@H]32 (stereo partly specified)
[1]
  IC50: > 20 µM
[2]
  IC50: > 20 µM
[3]
  IC50: > 20 µM

## C[C@]12C(=O)O[C@@H]3C[C@@]4(O)c5occc5C(=O)C[C@H]4C4(CCC1(O)OC4)[C@@H]32 (stereo partly specified)
[1]
  IC50: 6.16 µM
[2]
  IC50: 10.5 µM
[3]
  IC50: 8.94 µM

## C[C@]12C(=O)O[C@@H]3C[C@@H]4[C@@H](CCC5=CC(=O)O[C@@H]54)C4(CCC1(O)OC4)[C@@H]32 (stereo partly specified)
[1]
  IC50: > 20 µM
[2]
  IC50: > 20 µM
[3]
  IC50: > 20 µM

## CC[C@]1(O)C[C@@H]2CN(CCc3c([nH]c4ccccc34)[C@@](C(=O)OC)(c3cc4c(cc3OC)N(C)[C@H]3[C@@](O)(C(=O)OC)[C@H](OC(C)=O)[C@]5(CC)C=CCN6CC[C@]43[C@@H]65)C2)C1 [VINBLASTINE]
[1]
  IC50: 0.00049 µM
[2]
  IC50: 0.00182 µM
[3]
  IC50: 0.00878 µM
